Source: PubChem (several laboratories)
The list is not random: actives were taken first. Their share in the collection is about 3.8%.
rCAG RNA binder – binders of r(CAG) RNA repeats, primary screen, biochemical, fluorescence. r(CAG) RNA repeat, TO-PRO-1 dye displacement fluorescence. inhibition, % at 3 µM. hit rate 1.3% among 370,000. AID 651821, 2012;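 active = inhibition above the plate cutoff, the mean of all test compounds on that plate plus 3 SD, cut at about 35% in these data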;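 note: higher means more dye released from RNA so lower well fluorescence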
MPTP block – mitochondrial permeability transition pore inhibitors, primary screen, biochemical, isolated mouse mitochondria, absorbance; hit rate 1.4% among 360,000; inhibition, % at 10 µM; Ca2+ swelling absorbance, 30 min;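 active = inhibition of 50% or more, scaled per plate between neutral and stimulator controls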
Beta2AR agonist – beta2AR agonists driving receptor internalization, primary screen, cell-based, FAP fluorogen, flow cytometry. Beta-2 adrenergic receptor (Homo sapiens), P07550. Am2.2-beta2AR cells. response, % (concentration not given with the values). hit rate 0.43% among 340,000. AID 504454, 2011;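 active = response above a set limit, near 3 SD of response in nonfluorescent compounds, cut at about 42% in these data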
Target sequence (P07550 whole entry, looked up): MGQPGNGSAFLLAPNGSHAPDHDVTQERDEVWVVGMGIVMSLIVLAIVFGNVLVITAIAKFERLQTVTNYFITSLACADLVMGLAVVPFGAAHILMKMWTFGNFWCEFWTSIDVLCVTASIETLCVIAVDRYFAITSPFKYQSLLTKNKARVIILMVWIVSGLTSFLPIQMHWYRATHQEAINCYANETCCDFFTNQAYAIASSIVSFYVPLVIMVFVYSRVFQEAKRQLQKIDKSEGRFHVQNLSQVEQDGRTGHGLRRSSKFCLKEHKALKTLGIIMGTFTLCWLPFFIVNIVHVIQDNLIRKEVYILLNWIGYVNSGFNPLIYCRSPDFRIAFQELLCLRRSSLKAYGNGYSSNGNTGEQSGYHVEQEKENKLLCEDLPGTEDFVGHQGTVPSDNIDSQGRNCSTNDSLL
Exocytosis inh – LAMP-1 surface exposure blockers, TALL-104 cells – cell-based, flow cytometry, MLPCN library, primary screen; inhibition, % at 10 µM; AID 651702, 2012; hit rate 0.66% among 360,000; TALL-104 LAMP-1 surface exposure; cells stimulated with thapsigargin and PMA;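 active = inhibition above about 55%, limit read from the data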
V-ATPase pHluor – regulators of yeast V-ATPase proton pumping, primary screen, pHLuorin cytosolic pH fluorescence | S. cerevisiae | response, % at 10 µM | hit rate 0.37% among 350,000; in the data active = response mostly above about 7.3%, no sharp cut-off; inactive = mostly below about 5.4%; note: actives read high
T cell HTS – modulators of CD8 T cell-vesicle binding, primary screen, mouse 2C CD8+ T cells, flow cytometry; 2C CD8+ T cell-vesicle binding; stronger effect = lower value; response (vesicle binding), % at 7 µM; hit rate 0.068% among 330,000; AID 2052, 2009;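 active = response, share of CD8 T cells binding vesicles, and their 90th percentile fluorescence all below set limits, cut at about 80% in these data, passing the limit was not always enough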;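 note: values below 100% mean blocked vesicle binding to the CD8+ T cells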
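Benchmarks: naked versus QL9-loaded vesicles / Assay system: purified 2C TCR transgenic mouse naive CD8+ T cells / Technique: high-throughput flow cytometry with anti-B7-1 and anti-CD8 staining / Timing: Cell–vesicle co-incubation 1.5 h at 37 °C, staining 20 min on ice / Read-out: percent CD8+ FL2 mean versus row control / Probe or stimulus: QL9-loaded Drosophila micro-vesicles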
Exocytosis CP01 – inhibitors of lytic granule exocytosis, confirmation, TALL-104 cells, flow cytometry, Cherry Pick01. shares compounds with Exocytosis inh. LAMP-1 externalization; stimulated with PMA plus thapsigargin. inhibition, % at 10 µM. hit rate 11% among 1,500; in the data active = inhibition above about 60%
Each line names hits and unclear results; the compound was inactive in the other large screens (follow-up assays come after a bar, where shown).

CCc1cc2c(CN(C)Cc3ccccc3F)cc(=O)oc2cc1O	Exocytosis inh 59 | Exocytosis CP01 inactive
C=CCc1cccc(/C=N/NC(=O)CNc2ccccc2)c1O	none
CN(C)CCCN(C(=O)CCSc1ccccc1)c1nc2cc3c(cc2s1)OCO3	Exocytosis inh 60 | Exocytosis CP01 70
COc1ccccc1Nc1c2ccccc2nc2ccccc12	Exocytosis inh 82 | Exocytosis CP01 inactive
O=C(NCCc1c[nH]c2ccccc12)OCc1cn(-c2cccc(C(F)(F)F)c2)nn1	none (no result: MPTP block, Beta2AR agonist, Exocytosis inh, V-ATPase pHluor, T cell HTS)
CCn1c2c(c3cc(OCC(C)C)ccc31)CCCC2=O	Exocytosis inh 58 | Exocytosis CP01 inactive
COc1cccc(CNC(=O)C2CCN(S(=O)(=O)c3ccc(Br)s3)CC2)c1	Exocytosis inh 63 | Exocytosis CP01 inactive
O=C(c1ccco1)N1CCN(c2nc3ccccc3n3nnnc23)CC1	Exocytosis inh 56 | Exocytosis CP01 inactive
CCCCOC(=O)Nc1ccc(S(=O)(=O)Nc2cc(C)nc(C)n2)cc1	none
Cc1ccc(NC(=O)CSc2nnc3ccccn23)cc1S(=O)(=O)N1CCOCC1	Exocytosis inh 81 | Exocytosis CP01 inactive
CCOC(=O)Cn1c(=O)oc2cc(S(=O)(=O)N(C)c3ccc(OC)cc3)ccc21	Exocytosis inh 59 | Exocytosis CP01 inactive
CCn1nc(NS(=O)(=O)c2ccc(NC(C)=O)cc2)c2cc3ccc(C)cc3nc21	none
c1ccc2c(NCCc3c[nH]c4ccccc34)c3ccccc3nc2c1	Exocytosis inh 72 | Exocytosis CP01 inactive
CC(=O)Nc1ccc2nc(NS(=O)(=O)c3ccc(C)cc3)sc2c1	none
S=c1[nH]nc(-c2n[nH]c3c2CCC3)n1N=Cc1c[nH]c2ccccc12	none (no result: MPTP block, Beta2AR agonist, Exocytosis inh, V-ATPase pHluor, T cell HTS)
CCCC[C@@H]1C(=O)N2N=Cc3cscc3[C@H]2N2N=Cc3cscc3[C@@H]12	none (no result: MPTP block, Beta2AR agonist, Exocytosis inh, V-ATPase pHluor, T cell HTS)
CC(CCc1ccccc1)NC(=O)C(=O)Nc1ccccc1 (configuration not stated)	none
Cc1nc2ccc(C(=O)N3CCN(C(=O)OCc4ccccc4)CC3)cc2n1C1CCCC1	none (no result: MPTP block, Beta2AR agonist, Exocytosis inh, V-ATPase pHluor, T cell HTS)
C/C(=N\N(c1ccccc1)c1ccccc1)c1ccco1	none
COc1ccc(Cl)cc1Nc1cc(C)nc2ccccc12	Exocytosis inh 76 | Exocytosis CP01 inactive
COc1ccc(OC)c(CN2C(=O)COc3ccccc3C2c2nnnn2C2CCCC2)c1 (configuration not stated)	none (no result: MPTP block, Beta2AR agonist, Exocytosis inh, V-ATPase pHluor, T cell HTS)
O=C(Nc1ccccc1Cl)OC1CC2CC1[C@H]1CCCCN1[C@H]2Cc1ccccc1 (some centres not stated)	none (no result: MPTP block, Beta2AR agonist, Exocytosis inh, V-ATPase pHluor, T cell HTS)
CN(C)c1ccc(/C=N\NC(=O)c2cccc(S(=O)(=O)N(C)C)c2)cc1	none (no result: MPTP block, Beta2AR agonist, Exocytosis inh, V-ATPase pHluor, T cell HTS)
Cc1ccc(C(=O)N/C(=C\c2ccc(-c3ccc(Br)cc3)o2)C(=O)NCCCN(C)C)cc1	Exocytosis inh 75 | Exocytosis CP01 99
CCN(Cc1ccccc1)S(=O)(=O)c1ccc(C(=O)N(CCCN(C)C)c2nc3cc4c(cc3s2)OCO4)cc1	Exocytosis inh 66 | Exocytosis CP01 inactive
Fc1ccc2nc(Nc3ccccc3)sc2c1	none
CCc1ccc(NC(=O)CSc2nc3ccccc3c(=O)n2CCCN2CCC(C)CC2)cc1	Exocytosis inh 87 | Exocytosis CP01 inactive
Cc1ccc(-c2cc(C(=O)Nc3ccccc3C)c3ccccc3n2)o1	Exocytosis inh 82 | Exocytosis CP01 inactive
COc1cccc(CNC(=O)Cn2c(-c3ccccc3)cc(C(C)=O)c2C)c1OC	none (no result: MPTP block, Beta2AR agonist, Exocytosis inh, V-ATPase pHluor, T cell HTS)
COc1cc(C)ccc1OCc1cc(C(=O)N2CCC(c3ccc(F)cc3)C2)no1 (configuration not stated)	Exocytosis inh 77 | Exocytosis CP01 inactive
OC[C@@H](O)[C@@H](O)CO	none
Cc1ccc(-c2nnn(CC(=O)N(Cc3ccco3)C(C(=O)NC3CCCC3)c3cccs3)n2)o1 (configuration not stated)	Exocytosis inh 66 | Exocytosis CP01 inactive
CCSc1nc2ccccc2n1CC(N)=O	none
